Measured values reported in ChEMBL document CHEMBL4007420, “Structural Optimization and Pharmacological Evaluation of Inhibitors Targeting Dual-Specificity Tyrosine Phosphorylation-Regulated Kinases (DYRK) and CDC-like kinases (CLK) in Glioblastoma” (J Med Chem, 2017).
pEC50, pIC50: −log10 of the molar value. Active and inactive are the calls of the source. The rule behind the calls is not given here.

Key:
[1] = molecular target: T1, Dual specificity tyrosine-phosphorylation-regulated kinase 2 (Homo sapiens, UniProt Q92630); assay: Inhibition of DYRK2 (unknown origin) using woodtide as substrate after 40 mins in presence of [gamma-33P]ATP by microbeta scintillation counting
T1 sequence (Q92630 whole entry): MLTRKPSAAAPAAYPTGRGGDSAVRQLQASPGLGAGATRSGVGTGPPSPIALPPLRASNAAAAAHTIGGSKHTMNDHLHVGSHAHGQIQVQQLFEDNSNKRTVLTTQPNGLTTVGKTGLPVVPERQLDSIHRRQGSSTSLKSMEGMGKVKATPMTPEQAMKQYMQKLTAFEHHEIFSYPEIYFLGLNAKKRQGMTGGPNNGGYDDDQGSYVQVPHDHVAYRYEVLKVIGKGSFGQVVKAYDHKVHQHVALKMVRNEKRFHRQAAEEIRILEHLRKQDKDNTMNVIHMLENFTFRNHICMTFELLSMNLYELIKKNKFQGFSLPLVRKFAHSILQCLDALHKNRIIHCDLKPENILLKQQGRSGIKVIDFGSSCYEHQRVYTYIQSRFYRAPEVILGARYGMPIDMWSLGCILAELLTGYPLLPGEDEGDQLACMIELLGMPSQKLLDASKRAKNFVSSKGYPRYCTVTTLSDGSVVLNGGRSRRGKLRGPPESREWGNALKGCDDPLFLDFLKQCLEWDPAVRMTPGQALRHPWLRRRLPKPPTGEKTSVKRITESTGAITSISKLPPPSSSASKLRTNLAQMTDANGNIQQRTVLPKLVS

[2] = Cytotoxicity against patient-derived RN1 cells assessed as reduction in cell viability after 3 days by Alamar blue assay; assay type: functional, cell-based; conditions: Homo sapiens, RN1, 72 h
Summary of the method: (§1)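 The patient-derived glioblastoma lines were grown as stem cells under defined conditions to keep the phenotype and genotype of the resected tumours. Viability after treatment was read with Alamar blue.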

[3] = molecular target: Dual specificity tyrosine-phosphorylation-regulated kinase 1A (Homo sapiens, UniProt Q13627); assay: Inhibition of DYRK1A (unknown origin) using woodtide as substrate after 10 mins in presence of [gamma-33P]ATP by microbeta scintillation counting
[4] = Cytotoxicity against patient-derived JK2 cells assessed as reduction in cell viability after 3 days by Alamar blue assay; assay type: functional, cell-based; conditions: Homo sapiens, JK2, 72 h; summary of the method: as §1
[5] = Cytotoxicity against patient-derived SJH1 cells assessed as reduction in cell viability after 3 days by Alamar blue assay; assay type: functional, cell-based; conditions: Homo sapiens, SJH1, 72 h; summary of the method: as §1
[6] = molecular target: Dual specificity tyrosine-phosphorylation-regulated kinase 1B (Homo sapiens, UniProt Q9Y463); assay: Inhibition of DYRK1B (unknown origin) using woodtide as substrate after 40 mins in presence of [gamma-33P]ATP by microbeta scintillation counting
Chain of Dual specificity tyrosine-phosphorylation-regulated kinase 1B (Q9Y463 whole entry): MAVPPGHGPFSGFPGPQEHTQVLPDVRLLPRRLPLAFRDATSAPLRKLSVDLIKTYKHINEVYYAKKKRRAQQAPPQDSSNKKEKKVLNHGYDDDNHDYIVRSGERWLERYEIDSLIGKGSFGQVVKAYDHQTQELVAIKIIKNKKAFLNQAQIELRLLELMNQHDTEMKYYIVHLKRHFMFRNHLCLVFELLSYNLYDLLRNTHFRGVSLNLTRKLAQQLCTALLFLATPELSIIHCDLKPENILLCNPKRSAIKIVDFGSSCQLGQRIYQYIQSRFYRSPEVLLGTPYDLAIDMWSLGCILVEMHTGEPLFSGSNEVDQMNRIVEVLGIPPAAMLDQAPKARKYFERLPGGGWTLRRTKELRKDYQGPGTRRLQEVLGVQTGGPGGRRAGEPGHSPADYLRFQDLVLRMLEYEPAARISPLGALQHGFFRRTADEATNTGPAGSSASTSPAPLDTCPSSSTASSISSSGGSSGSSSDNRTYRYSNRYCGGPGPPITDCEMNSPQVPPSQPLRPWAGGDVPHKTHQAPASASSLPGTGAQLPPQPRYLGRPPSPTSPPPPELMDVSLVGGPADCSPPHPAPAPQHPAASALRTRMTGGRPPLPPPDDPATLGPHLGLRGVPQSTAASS

[7] = molecular target: Dual specificity protein kinase CLK1 (Homo sapiens, UniProt P49759); assay: Inhibition of CLK1 (unknown origin) using KKGRSRSRSRSRSR as substrate after 40 mins in presence of [gamma-33P]ATP by microbeta scintillation counting
Chain of Dual specificity protein kinase CLK1 (P49759 whole entry): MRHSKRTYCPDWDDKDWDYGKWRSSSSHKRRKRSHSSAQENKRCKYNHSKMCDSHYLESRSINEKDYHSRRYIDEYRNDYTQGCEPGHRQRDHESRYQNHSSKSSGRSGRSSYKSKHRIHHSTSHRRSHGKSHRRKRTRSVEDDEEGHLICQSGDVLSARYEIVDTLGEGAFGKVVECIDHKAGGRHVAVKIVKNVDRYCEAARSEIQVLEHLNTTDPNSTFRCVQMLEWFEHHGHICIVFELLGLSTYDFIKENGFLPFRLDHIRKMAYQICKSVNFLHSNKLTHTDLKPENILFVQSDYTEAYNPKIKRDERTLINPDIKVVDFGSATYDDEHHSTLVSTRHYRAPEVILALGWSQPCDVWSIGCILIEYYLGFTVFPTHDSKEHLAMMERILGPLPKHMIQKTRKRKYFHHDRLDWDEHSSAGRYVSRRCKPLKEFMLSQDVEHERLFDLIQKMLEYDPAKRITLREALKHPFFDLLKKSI
Summary of the method: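 CLK1 was assayed with RS peptide substrate at 100 µM ATP.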

[8] = Cytotoxicity against patient-derived WK1 cells assessed as reduction in cell viability after 5 days by Alamar blue assay; assay type: functional, cell-based; conditions: Homo sapiens, WK1, 120 h; summary of the method: as §1
Homo sapiens = organism: Homo sapiens; assay: Inhibition of tubulin (unknown origin) polymerization
A 172 [9] = assay: Antimigratory activity in human A172 cells assessed as velocity of migration at 5 uM measured up to 20 hrs by wound scratch assay (reference value: 2650 to 3123 micrometer/hr); assay type: functional
Summary of the method: (§2)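 Wound-healing migration assay: cell movement across the wound is measured as velocity (µm/h). Compounds were tested at 0, 1.0, 5.0 and 10.0 µM. Values are mean ± SEM of 3 independent experiments.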

[10] = Antimigratory activity in patient-derived RN1 cells assessed as velocity of migration at 10 uM measured up to 20 hrs by wound scratch assay (reference value: 937 to 1174 micrometer/hr); assay type: functional, Homo sapiens; summary of the method: as §2
U-251 [11] = assay: Antiinvasive activity in human U251 cells assessed as velocity of invasion at 1 uM measured up to 20 hrs by matrigel assay (reference value: 1151 to 1710 micrometer/hr); assay type: functional
A 172 [12] = assay: Antiinvasive activity in human A172 cells assessed as velocity of invasion at 10 uM measured up to 20 hrs by matrigel assay (reference value: 2659 to 3047 micrometer/hr); assay type: functional
A 172 [13] = assay: Antimigratory activity in human A172 cells assessed as velocity of migration at 10 uM measured up to 20 hrs by wound scratch assay (reference value: 2650 to 3123 micrometer/hr); assay type: functional; summary of the method: as §2
U-251 [14] = assay: Cytotoxicity against human U251 cells assessed as reduction in cell viability after 3 days by Alamar blue assay; assay type: functional, cell-based; conditions: U-251, 72 h
A 172 [15] = assay: Antimigratory activity in human A172 cells assessed as velocity of migration at 1 uM measured up to 20 hrs by wound scratch assay (reference value: 2650 to 3123 micrometer/hr); assay type: functional; summary of the method: as §2
A 172 [16] = assay: Antiinvasive activity in human A172 cells assessed as velocity of invasion at 5 uM measured up to 20 hrs by matrigel assay (reference value: 2659 to 3047 micrometer/hr); assay type: functional
A 172 [17] = assay: Antiinvasive activity in human A172 cells assessed as velocity of invasion at 1 uM measured up to 20 hrs by matrigel assay (reference value: 2659 to 3047 micrometer/hr); assay type: functional
U-251 [18] = assay: Antimigratory activity in human U251 cells assessed as velocity of migration at 5 uM measured up to 20 hrs by wound scratch assay (reference value: 2159 to 2653 micrometer/hr); assay type: functional; summary of the method: as §2
U-251 [19] = assay: Antiinvasive activity in human U251 cells assessed as velocity of invasion at 10 uM measured up to 20 hrs by matrigel assay (reference value: 1151 to 1710 micrometer/hr); assay type: functional
U-251 [20] = assay: Antimigratory activity in human U251 cells assessed as velocity of migration at 10 uM measured up to 20 hrs by wound scratch assay (reference value: 2159 to 2653 micrometer/hr); assay type: functional; summary of the method: as §2
[21] = Antimigratory activity in patient-derived RN1 cells assessed as velocity of migration at 1 uM measured up to 20 hrs by wound scratch assay (reference value: 937 to 1174 micrometer/hr); assay type: functional, Homo sapiens; summary of the method: as §2
U-251 [22] = assay: Antimigratory activity in human U251 cells assessed as velocity of migration at 1 uM measured up to 20 hrs by wound scratch assay (reference value: 2159 to 2653 micrometer/hr); assay type: functional; summary of the method: as §2
U-251 [23] = assay: Antiinvasive activity in human U251 cells assessed as velocity of invasion at 5 uM measured up to 20 hrs by matrigel assay (reference value: 1151 to 1710 micrometer/hr); assay type: functional
[24] = Antimigratory activity in patient-derived RN1 cells assessed as velocity of migration at 5 uM measured up to 20 hrs by wound scratch assay (reference value: 937 to 1174 micrometer/hr); assay type: functional, Homo sapiens; summary of the method: as §2
A 172 [25] = assay: Cytotoxicity against human A172 cells assessed as reduction in cell viability after 3 days by Alamar blue assay; assay type: functional, cell-based; conditions: A 172, 72 h

SMILES	pIC50 [1]	pIC50 [3]	pIC50 [6]	pIC50 [7]	pEC50 [2]	pEC50 [4]	pEC50 [5]	pEC50 [8]	other results
NC(=O)Nc1ccc(-c2cnc3[nH]cc(-c4ccc(O)cc4)c3c2)cc1	6.32	7.51	7.77	8.02	4.66	< 4.30	4.55	< 4.30	
CC[C@]1(O)C[C@@H]2CN(CCc3c([nH]c4ccccc34)[C@@](C(=O)OC)(c3cc4c(cc3OC)N(C)[C@H]3[C@@](O)(C(=O)OC)[C@H](OC(C)=O)[C@]5(CC)C=CCN6CC[C@]43[C@@H]65)C2)C1									inhibition (Homo sapiens): Active
Oc1ccc(-c2cnc3[nH]cc(-c4ccc(-c5nnn[nH]5)cc4)c3c2)cc1	6.38	6.55	6.76	7.07	< 4.30	< 4.30	< 4.30	< 4.30	
Oc1ccc(-c2cnc3[nH]cc(-c4ccc(O)cc4)c3c2)cc1	6.78	7.85	7.82	7.32	5.70	5.29	5.39	5.96	
CS(=O)(=O)Nc1ccc(-c2cnc3[nH]cc(-c4ccc(O)cc4)c3c2)cc1	6.14	7.25	6.89	7.36	4.85	4.89	4.38	4.38	
O=C(Nc1ccc(O)cc1)c1c[nH]c2ncc(-c3ccc(O)cc3)cc12	< 6.00	< 6.00	< 6.00	< 6.00	< 4.30	< 4.30	< 4.30	< 4.30	
O=C(Nc1cccc(O)c1)c1cnc2[nH]cc(-c3ccc(O)cc3)c2c1	6.07	6.90	6.86	7.47	4.86	4.41	5.24	4.88	
O=C(Nc1cccc(O)c1)c1c[nH]c2ncc(-c3ccc(O)cc3)cc12	< 6.00	< 6.00	< 6.00	< 6.00	< 4.30	< 4.30	< 4.30	< 4.30	
CC(=O)O[C@H]1C(=O)[C@@]2(C)[C@H]([C@H](OC(=O)c3ccccc3)[C@]3(O)C[C@H](OC(=O)[C@H](O)[C@@H](NC(=O)c4ccccc4)c4ccccc4)C(C)=C1C3(C)C)[C@]1(OC(C)=O)CO[C@@H]1C[C@@H]2O									inhibition (Homo sapiens): Active

The next lines start with results.

pIC50 [1]	pIC50 [3]	pIC50 [6]	pIC50 [7]	SMILES	pEC50 [2]	pEC50 [4]	pEC50 [5]	pEC50 [8]	other results
< 6.00	6.46	6.89	7.92	O=C(Nc1ccc(O)cc1)c1cnc2[nH]cc(-c3ccc(O)cc3)c2c1	4.90	4.42	5.28	4.68	
6.19	6.69	7.29	7.59	Oc1ccc(-c2c[nH]c3ncc(-c4ccc5[nH]ccc5c4)cc23)cc1	< 4.30	< 4.30	4.52	< 4.30	
< 6.00	6.67	6.70	6.73	O=[N+]([O-])c1ccc(-c2cnc3[nH]cc(-c4ccc(O)cc4)c3c2)cc1	< 4.30	< 4.30	< 4.30	< 4.30	
6.24	6.77	7.08	6.93	Oc1ccc(-c2cnc3[nH]cc(-c4ccc5[nH]ccc5c4)c3c2)cc1	5.24	5.20	5.66	5.21	
< 6.00	< 6.00	< 6.00	< 6.00	Nc1ccc(-c2c[nH]c3ncc(-c4ccc(O)cc4)cc23)cc1	< 4.30	< 4.30	< 4.30	< 4.30	Activity (A 172 [9]): 3065 um/hr; Activity [10]: 791 um/hr; Activity (U-251 [11]): 1451 um/hr; Activity (A 172 [12]): 2707 um/hr; Activity (A 172 [13]): 2827 um/hr; pEC50 (U-251 [14]): < 4.30; Activity (A 172 [15]): 3123 um/hr; Activity (A 172 [16]): 2232 um/hr; Activity (A 172 [17]): 2411 um/hr; Activity (U-251 [18]): 2370 um/hr; Activity (U-251 [19]): 1380 um/hr; Activity (U-251 [20]): 2702 um/hr; Activity [21]: 1070 um/hr; Activity (U-251 [22]): 2331 um/hr; Activity (U-251 [23]): 1481 um/hr; inhibition (Homo sapiens): inactive; Activity [24]: 929 um/hr; pEC50 (A 172 [25]): < 4.30
< 6.00	< 6.00	< 6.00	< 6.00	Oc1ccc(-c2ccc3[nH]nc(-c4ccc(O)cc4)c3c2)cc1	< 4.30	< 4.30	< 4.30	< 4.30	
6.39	7.07	7.38	7.15	Oc1ccc(-c2c[nH]c3ncc(-c4ccc(-c5nnn[nH]5)cc4)cc23)cc1	< 4.30	< 4.30	< 4.30	< 4.30	
< 6.00	< 6.00	< 6.00	< 6.00	Oc1ccc(-c2ccc3[nH]cc(-c4ccc(O)cc4)c3c2)cc1	< 4.30	< 4.30	< 4.30	< 4.30	
